# Screening data as filed in PubChem BioAssay.
# SIRT5 block = sirtuin-5 (human) deacylase inhibition. Q9NXA8. inhibition, % at 15 µM. AID 652115. hit rate 1.1% among 330,000. Purified SirT5, succinyl-peptide AMC, trypsin-coupled fluorescence; in the data active = inhibition above about 15%; inconclusive = no clear call, values can overlap the other calls
# Target sequence (Q9NXA8 whole entry, looked up): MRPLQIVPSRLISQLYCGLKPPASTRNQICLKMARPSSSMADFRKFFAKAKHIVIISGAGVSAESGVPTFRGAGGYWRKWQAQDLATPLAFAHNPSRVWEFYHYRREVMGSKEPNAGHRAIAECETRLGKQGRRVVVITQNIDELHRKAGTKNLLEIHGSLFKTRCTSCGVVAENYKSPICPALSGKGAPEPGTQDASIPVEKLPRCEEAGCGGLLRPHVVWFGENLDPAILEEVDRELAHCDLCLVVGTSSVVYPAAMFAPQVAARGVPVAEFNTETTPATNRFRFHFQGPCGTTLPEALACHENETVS
# DENV2 CPE rescue = protects cells from dengue virus 2 cytopathic effect; DENV2-infected cells, cytopathic effect rescue, plate reader; CPE inhibition, % at 9.99 µM; hit rate 1.7% among 350,000; in the data active = CPE inhibition above about 20%, passing the limit was not always enough; inconclusive = no clear call, values can overlap the other calls; tested in BHK-21 cells;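 note: 0% = median of neutral control wells and 100% = median of positive control wells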
# E-selectin induc = induces E-selectin expression in human endothelial cells; HUVEC E-selectin immunofluorescence imaging; normalized: neutral wells 0, TNF-alpha wells 100; hit rate 0.37% among 260,000; activation, % at 7.58 µM; P16581;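 active = mean E-selectin-positive cell signal at least 10% of the positive control, reached in at least 60% of replicates, without over 20% cell loss; inconclusive = no rule given, readout overlaps actives, possibly toxicity-flagged; inactive = the rest, including those meeting only one limit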
#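 Test system: HUVEC | Signal: Immunofluorescence imaging | Read-out: Percent E-selectin-positive cells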
# * hit, by the source's call; ? = inconclusive; · = not tested or not shown. Rows were chosen to be rich in hits. Some 2.8% of all compounds tested hit in one or more screens of this group.
SMILES,SIRT5 block,DENV2 CPE rescue,E-selectin induc
CCN(CC)CCCC(C)Nc1nccc2c(Cl)cccc12 (centres undefined),-6.1,48.7*,0.1
O=C(NCCOc1ccccc1)C1CCC(=O)N(CCc2ccccn2)C1 (centres undefined),0.0,1.5,·
COc1ccc2c3c(n(C)c2c1)[C@@H](CO)N(CC1CCOCC1)CC31CN(C(C)=O)C1,·,6.8,-0.3
C[C@@H]1CN([C@H](C)CO)C(=O)Cc2cc(NC(=O)CCC(F)(F)F)ccc2O[C@H]1CN(C)Cc1ccc(Cl)c(Cl)c1,2.0,8.7,-4.8
c1ccc(-c2cc3ccccc3[nH]2)cc1,-3.1,26.9*,-0.1
C[C@@H]1CCCCO[C@H](CN(C)C(=O)NC2CCCCC2)[C@H](C)CN([C@@H](C)CO)C(=O)c2cc(NS(=O)(=O)c3ccccc3)ccc2O1,6.3,5.1,-0.1
Cc1ccc2[nH]c(C(=O)N3CCN(C=O)CC3)cc2c1,15.7*,0.1,·
C[C@]12CCC3C4(C=CC5(C=C4C(=O)C4CCCCC4)C[C@@H](O)CC[C@]35C)C1CC[C@@]2(O)CN1CCC(n2c(=O)[nH]c3ccccc32)CC1 (some centres undefined),-1.3,13.5,·
Cc1ccc(S(=O)(=O)Nc2ccc3c(c2)CC(=O)N([C@@H](C)CO)C[C@H](C)[C@H](CN(C)Cc2ccc(Oc4ccccc4)cc2)O3)cc1,0.6,68.7*,-0.4
C[C@@H]1CN([C@H](C)CO)C(=O)Cc2cc(NS(=O)(=O)c3cn(C)cn3)ccc2O[C@H]1CN(C)Cc1ccc2c(c1)OCO2,·,-4.7,-0.1
Cc1cc2oc(=O)cc(CN3CCCC3)c2cc1Cl,0.3,0.9,2.6
Cc1nc2scc(C)n2c(=O)c1S(=O)(=O)Nc1ccc(N2CCOCC2)cc1,10.5,-6.2,·
COc1ccc(CN(C)C[C@H]2Oc3c(NC(=O)Nc4ccc(C(F)(F)F)cc4)cccc3C(=O)N([C@H](C)CO)C[C@H]2C)cc1,3.8,-0.9,0.0
CCCN(Cc1nnc(-c2ccccc2Cl)o1)C(=O)c1cc(S(=O)(=O)N2CCOCC2)ccc1F,15.3*,12.2,·
C[C@@H]1CN([C@H](C)CO)C(=O)c2cc(C#CCc3ccccc3)cnc2O[C@@H]1CN(C)C(=O)C1CC1,2.8,-6.4,0.4
O=S(=O)(NC[C@H]1N[C@@H](CO)[C@H]1c1ccc(C2=CCCC2)cc1)c1ccccc1,2.3,32.1*,0.0
OCC[C@H]1C[C@H](O)[C@@H](O)[C@@]2(Cc3ccccc3CCO2)O1,5.9,?,-0.5
COc1ccc(S(=O)(=O)Nc2ccc3c(c2)CC(=O)N([C@@H](C)CO)C[C@@H](C)[C@H](CN(C)Cc2ccc(Oc4ccccc4)cc2)O3)cc1,1.5,8.9,0.0
CC(=O)NC(Cc1ccccc1)Cc1ccccc1,-0.3,-5.2,-0.2
C[C@@H]1CN([C@H](C)CO)C(=O)c2cccc(NC(=O)c3ccncc3)c2O[C@@H]1CN(C)CC1CC1,-2.8,5.4,0.4
COc1cccc(C#Cc2ccc3c(c2)[C@@H]2[C@@H](CCN2C(=O)c2ccc(F)cc2)[C@@H](CO)N3)c1,·,26.0*,1.1
O=C(Cc1ccccn1)N1CC(=O)N2[C@H](CO)[C@H](c3ccc(C#CC4CC4)cc3)[C@@H]2C1,4.2,40.0*,-0.6
C[C@@H]1CCCCO[C@@H](CN(C)Cc2ccc3c(c2)OCO3)[C@H](C)CN([C@H](C)CO)C(=O)c2cc(NS(=O)(=O)c3cccs3)ccc2O1,·,38.2*,-0.1
O=C1NC(Cc2ccc(O)cc2)c2nc3cc(F)c(F)cc3c(=O)n2-c2cc3ccccc3cc21 (centres undefined),·,0.8,0.5
CCCCCCN1C[C@@H](n2cc(C3CC3)nn2)[C@H](O)C[C@@H]1c1ccc(OC)cc1,22.7*,-2.7,-0.1
SMILES,SIRT5 block,DENV2 CPE rescue,E-selectin induc
NCC[C@H]1CC[C@@H](NC(=O)Cc2ccncc2)[C@@H](CO)O1,1.3,0.9,0.4
CNC[C@@H]1OCCCC[C@H](C)Oc2ccc(NC(=O)Nc3ccc(C(F)(F)F)cc3)cc2C(=O)N([C@H](C)CO)C[C@@H]1C,·,·,-0.1
CC(=O)N1c2ccc(S(=O)(=O)NCC3CCC(C(=O)NC4CCC(C)CC4)CC3)cc2CC1C (centres undefined),-2.9,1.1,·
O=C(O)CSc1nc2ccccc2n1-c1ccccc1,1.6,2.9,1.5
O=C(Nc1ccc2c(c1)[C@H]1C[C@H](CC(=O)N3CCOCC3)O[C@H](CO)[C@H]1O2)c1ccc2c(c1)OCO2,·,-6.4,-0.2
O=C(CN1CCOCC1)NCC[C@H]1CC[C@@H](NC(=O)Nc2ccc(F)cc2)[C@@H](CO)O1,3.6,-4.6,1.3
COCCNC(=O)C1CCCN(Cc2ccccc2)CC1 (centres undefined),-6.9,-2.5,0.4
CCCNC(=O)N1CC2(CN(Cc3ccccn3)C2)c2c(n(C)c3cc(OC)ccc23)[C@H]1CO,·,?,-0.1
C[C@@H]1CN([C@H](C)CO)C(=O)c2cc(NC(=O)c3ccncc3)ccc2O[C@@H](C)CCCCO[C@H]1CN(C)S(=O)(=O)c1ccccc1,7.4,-3.7,·
CO[C@H]1CN(C)C(=O)c2ccc(NC(=O)Nc3ccccc3F)cc2OC[C@@H](C)N(C(C)=O)C[C@@H]1C,10.9,8.7,0.3
